pKi: −log10 of the molar value.
Experiments:
Mus musculus [1] = experiment: Neurotoxicological activity in NMRI BR mice after ip administration by rotarod test; format: functional
Outline: (§1)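 Male mice (CF-1 at NIH; NMRI BR at elbion), trained beforehand, dosed i.p. Motor impairment was defined as failure to stay on a rod (6 rpm, 0.9 cm diameter) for 1 min in at least one of three trials. The same animals were tested at several times (≥3 doses, n = 8/group). TD50 at peak time by probit analysis.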

Rattus norvegicus [2] = experiment: Anxiolytic activity in rat after oral administration by PTZ test; format: functional
Outline: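 Rats dosed orally. PTZ 70 mg/kg given s.c., then 30 min observation for first generalized clonic seizure with loss of righting reflex. Protection was measured at several pretreatment times (n = 3-4), and the peak time was used for the dose-response.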

Cynomolgus monkey [3] = experiment: Plasma concentration in cynomolgus monkey at 5 mg/kg, po; format: ADME, organism-based, Macaca fascicularis; design: dose 5 mg/kg, route oral; conditions: in vivo
Rattus norvegicus [4] = experiment: Anxiolytic activity in rat after oral administration by vogel conflict test; format: functional; conditions: read-out: MED
Outline: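 Modified Vogel conflict test in rats after oral dosing. Water-deprived 24 h, trained to drink 5.0% glucose for 5 min, deprived a further 24 h. The 210 s test session had 30 s unpunished drinking, then 180 s with mild shock on touching the drinking tube. Punished and unpunished licks counted. Minimal effective dose reported.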

Mus musculus [5] = experiment: Anxiolytic activity in NMRI BR mice after ip administration by PTZ test; format: functional
Outline: (§2)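 Male mice (NMRI BR at elbion, three per dose; CF-1 at NIH, up to five) given compound or vehicle i.p. at 30, 100, 300 mg/kg, 30 min and 4 h pretreatment. PTZ 85 mg/kg s.c. into neck, then 30 min observation for first generalized clonic seizure with loss of righting reflex.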

[6] = target: GABA-A receptor; anion channel; experiment: Binding affinity to Wistar rat benzodiazepine receptor; format: protein-complex assay
Outline: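 Rat (male Wistar, 180-200 g) whole-brain membranes without cerebellum in 0.05 M Tris/HCl pH 7.7. Bound ligand separated on filters and counted by scintillation. IC50 from 6-10 concentrations, Ki by Cheng-Prusoff, at least four repeats averaged.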

Rattus norvegicus [7] = experiment: Neurotoxicological activity in rat after oral administration by rotarod test; format: functional
Outline: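 Trained male rats dosed orally. Motor impairment was defined as failure to stay on a rod (8 rpm, 6 cm diameter) for 1 min in at least one of three trials. The same animals were tested at several time points (≥3 dose groups, n = 8/group). TD50 at time of peak neurotoxicity by probit analysis.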

[8] = Partition coefficient of the compound, log P; format: physicochemical; conditions: octanol/water
Outline: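 Experimental 1-octanol/water partition coefficient.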

[9] = target: GABA-A receptor; anion channel (Rattus norvegicus) (UniProt O09028+P15431+P18506+P18508+P19969+P20236+P23574+P23576+P28471+P28473+P30191+P62813+P63079+P63138+Q91ZM7+Q9ES14); experiment: Inhibition of Wistar rat benzodiazepine receptor at 2 uM; format: protein-complex assay
Mus musculus [10] = experiment: Neurotoxicological activity in CF1 mice after ip administration by rotarod test; format: functional; outline: as §1
Mus musculus [11] = experiment: Anxiolytic activity in CF1 mice after ip administration by PTZ test; format: functional; outline: as §2
Cynomolgus monkey [12] = experiment: Plasma concentration in cynomolgus monkey at 30 mg/kg, po; format: ADME, organism-based, Macaca fascicularis; design: dose 30 mg/kg, route oral; conditions: in vivo

| SMILES | TD50 (Mus musculus [1]) | ED50 (Rattus norvegicus [2]) | concentration (Cynomolgus monkey [3]) | minimal effective dose (Rattus norvegicus [4]) | ED50 (Mus musculus [5]) | pKi [6] | TD50 (Rattus norvegicus [7]) | logP [8] | inhibition [9] | TD50 (Mus musculus [10]) | ED50 (Mus musculus [11]) | concentration (Cynomolgus monkey [12]) |
| --- | --- | --- | --- | --- | --- | --- | --- | --- | --- | --- | --- | --- |
| O=C1C2C=Nc3ccccc3C2=NN1c1ccc(Cl)cc1 (configuration not stated) [CGS-9896] | 302 mg/kg | 2.7 mg/kg | 0.027 µM | 0.3 mg/kg | 1.36 mg/kg | 8.62 | > 500 mg/kg | – | – | – | – | – |
| O=C1N=C(N2CCOCC2)CN1Cc1c(Cl)cccc1Cl | > 300 mg/kg | – | – | – | > 300 mg/kg | – | – | 1.3 | – | – | – | – |
| Cc1ccc(N2CC(N3CCOCC3)=CC2=O)cc1 | 100 mg/kg | – | – | – | 89.3 mg/kg | 6.46 | – | 1.4 | – | – | – | – |
| O=c1cc(-c2ccccc2)on1-c1ccc(Cl)cc1 | < 300 mg/kg | – | – | – | 253 mg/kg | – | – | 4.1 | – | – | – | – |
| O=C1N=C(N2CCOCC2)CN1Cc1ccccc1Cl | > 300 mg/kg | – | – | – | > 300 mg/kg | – | – | 1 | – | – | – | – |
| O=C1N=C(N2CCOCC2)CN1c1ccc(Br)cc1 | 345 mg/kg | 27.7 mg/kg | – | 100 mg/kg | 21.8 mg/kg | 5.51 | 473 mg/kg | 1.4 | – | – | – | – |
| O=c1cc(-c2ccccc2)[nH]n1-c1ccc(Cl)cc1 | > 300 mg/kg | – | – | – | > 300 mg/kg | – | – | 2.6 | < 20% | – | – | – |
| O=C1C=C(N2CCOCC2)CN1c1ccc(Cl)cc1 | 97 mg/kg | – | – | 10 mg/kg | 10.9 mg/kg | 6.85 | > 500 mg/kg | 1.9 | – | 60.9 mg/kg | – | – |
| CN(C)C1=NC(=O)N(c2ccc(Cl)cc2)C1 | > 300 mg/kg | – | – | – | > 300 mg/kg | – | – | 1.6 | < 20% | – | – | – |
| O=C1N=C(N2CCOCC2)CN1Cc1ccccc1 | > 300 mg/kg | – | – | – | > 300 mg/kg | – | – | 0.5 | < 20% | – | – | – |
| O=C1C=C(N2CCCC2)C(=O)N1c1ccc(Cl)cc1 | > 300 mg/kg | – | – | – | > 300 mg/kg | 5.49 | – | 3 | – | – | – | – |
| O=C1N=C(N2CCOCC2)CN1c1ccc(F)cc1 | – | 34.1 mg/kg | – | – | – | – | > 60 mg/kg | – | < 20% | > 500 mg/kg | 35 mg/kg | – |
| O=C1C=C(N2CCOCC2)C(=O)N1c1ccc(Cl)cc1 | > 300 mg/kg | – | – | – | 120 mg/kg | 5.05 | – | 2.3 | – | – | – | – |
| CN1CCN(C2=NC(=O)N(c3ccc(Cl)cc3)C2)CC1 | > 100 mg/kg | – | – | – | > 300 mg/kg | – | – | 2.2 | < 20% | – | – | – |
| CN1C(=O)CN=C(c2ccccc2)c2cc(Cl)ccc21 [DIAZEPAM] | 2 mg/kg | 6.3 mg/kg | – | 1 mg/kg | 0.4 mg/kg | – | 13 mg/kg | – | – | – | – | – |
| O=C1C=C(N2CCCC2)C(=O)N1c1ccc(F)cc1 | > 300 mg/kg | – | – | – | > 200 mg/kg | – | – | 2.3 | < 20% | – | – | – |
| Clc1ccc(-c2noc(N3CCOCC3)n2)cc1 | > 300 mg/kg | – | – | – | > 300 mg/kg | 4.58 | – | 3.1 | – | – | – | – |
| O=C1C=C(N2CCOCC2)CN1c1ccc(F)c(Cl)c1 | < 100 mg/kg | – | – | – | 22.3 mg/kg | 5.69 | – | 2.2 | – | – | – | – |
| CN(C1=NC(=O)N(c2ccc(Cl)cc2)C1)C1CCCCC1 | > 300 mg/kg | – | – | – | > 300 mg/kg | – | – | 2.7 | – | – | – | – |

| SMILES | TD50 (Mus musculus [1]) | ED50 (Rattus norvegicus [2]) | concentration (Cynomolgus monkey [3]) | minimal effective dose (Rattus norvegicus [4]) | ED50 (Mus musculus [5]) | pKi [6] | TD50 (Rattus norvegicus [7]) | logP [8] | inhibition [9] | TD50 (Mus musculus [10]) | ED50 (Mus musculus [11]) | concentration (Cynomolgus monkey [12]) |
| --- | --- | --- | --- | --- | --- | --- | --- | --- | --- | --- | --- | --- |
| O=C1N=C(N2CCOCC2)CN1c1ccccc1 | > 300 mg/kg | – | – | – | 121 mg/kg | 5.20 | – | 0.6 | – | – | – | – |
| Cc1cccc(N2CC(N3CCOCC3)=CC2=O)c1 | < 100 mg/kg | – | – | – | 62.3 mg/kg | 5.35 | – | 1.5 | – | – | – | – |
| Clc1ccc(-c2cnn(-c3ccccn3)c2)cc1 | > 300 mg/kg | – | – | – | > 300 mg/kg | – | – | 4.3 | – | – | – | – |
| O=C1C=C(N2CCCCCC2)CN1c1ccc(Cl)cc1 | > 100 mg/kg | – | – | – | 234 mg/kg | 6.36 | – | 3.4 | – | – | – | – |
| Clc1ccc(-n2cnc(-c3ccccc3)c2)cc1 | > 300 mg/kg | – | – | – | > 300 mg/kg | 5.48 | – | 3.7 | – | – | – | – |
| O=C1C=C(N2CCOCC2)C(=O)N1c1ccc(F)cc1 | > 100 mg/kg | – | – | – | 128 mg/kg | – | – | 1.5 | < 20% | – | – | – |
| O=C1N=C(N2CCCCCCC2)CN1c1ccc(Cl)cc1 | > 300 mg/kg | – | – | – | > 300 mg/kg | – | – | 2.7 | – | – | – | – |
| O=C1C=C(c2ccc(Cl)cc2)C(=O)N1c1ccc(Cl)cc1 | > 300 mg/kg | – | – | – | > 300 mg/kg | – | – | 3 | < 20% | – | – | – |
| CC(c1ccccc1)N1CC(N2CCOCC2)=NC1=O (configuration not stated) | > 100 mg/kg | – | – | – | > 300 mg/kg | – | – | 0.8 | – | – | – | – |
| O=C1C=C(N2CCOCC2)CN1c1ccc(F)cc1 | > 300 mg/kg | – | – | – | 337 mg/kg | 6.31 | – | – | – | – | – | – |
| O=C1N=C(N2CCOCC2)CN1c1ccc(Cl)c(Cl)c1 | > 300 mg/kg | – | – | – | > 300 mg/kg | – | – | 1.9 | < 20% | – | – | – |
| O=C1N=C(N2CCOCC2)CN1c1cccc(Cl)c1 | > 300 mg/kg | – | – | – | > 300 mg/kg | – | – | 1.3 | < 20% | – | – | – |
| O=C1N=C(N2CCCC2)CN1c1ccc(Cl)cc1 | > 300 mg/kg | 14.2 mg/kg | – | 3 mg/kg | > 300 mg/kg | 5.37 | > 500 mg/kg | 2 | – | – | – | – |
| O=C1C=C(N2CCCC2)CN1c1ccc(Cl)cc1 | > 300 mg/kg | > 200 mg/kg | – | – | > 300 mg/kg | 7.17 | – | – | – | – | – | – |
| O=C1N=C(N2CCOCC2)CN1c1ccc(I)cc1 | – | 50 mg/kg | – | – | – | – | > 50 mg/kg | 1.7 | – | > 300 mg/kg | 43 mg/kg | – |
| O=C1N=C(N2CCOCC2)CN1c1ccc(Cl)cc1 [IMEPITOIN] | 75.6 mg/kg | – | – | 3 mg/kg | – | 5.36 | 998 mg/kg | 1.5 | – | 176 mg/kg | 17.2 mg/kg | 39 µM |
| O=c1oc(-c2ccccc2)nn1-c1ccc(Cl)cc1 | > 300 mg/kg | – | – | – | > 300 mg/kg | – | – | 2.6 | < 20% | – | – | – |
| COC1(OC)C(N2CCOCC2)=NC(=O)N1c1ccc(Cl)cc1 | > 30 mg/kg | – | – | – | > 100 mg/kg | – | – | 1.7 | < 20% | – | – | – |
| O=C1N=C(N2CCCCCC2)CN1c1ccc(Cl)cc1 | > 300 mg/kg | – | – | – | > 300 mg/kg | 4.94 | – | – | – | – | – | – |
